Measured values of several laboratories.
Protocols differ between the studies behind these lines. In brackets after ≈: the same amount, converted by molar mass.
Organism: Mycobacterium tuberculosis
Observed: microbial growth

SMILES	assay	system	setting	quantity	result
CSCOc1ccc2nc3ccc(=O)cc-3oc2c1	–	–	7 days	MIC90	47 µM (≈ 12.8 µg/mL)
CC[C@@H](CO)NCCN[C@@H](CC)CO	resazurin	H37RV	–	MIC	7.64 µM
NNC(=O)c1ccncc1	resazurin	H37RV	0.212 µM	inhibition	44%
O=C1c2ccccc2NC(c2cc([N+](=O)[O-])ccc2O)N1/N=C/c1cc([N+](=O)[O-])ccc1O (centres unmarked)	–	ATCC25177 H37RA	14 days	MIC	64 µg/mL
COc1c(N2CC3CCCNC3C2)c(F)cc2c(=O)c(C(=O)OCc3cnc([N+](=O)[O-])s3)cn(C3CC3)c12 (centres unmarked)	–	H37RV	–	MIC	0.25 µM
CCCCOc1ccc2nc3ccc(=O)cc-3oc2c1	–	–	7 days	MIC90	≤ 10 µM
CCOC(=O)C1=C(C)NC(=O)NC1c1ccc([N+](=O)[O-])o1 (centres unmarked)	resazurin	H37RV	–	MIC	20.1 µM
CC(C)/N=c1\cc2n(-c3ccc(Cl)cc3)c3ccccc3nc-2cc1Nc1ccc(Cl)cc1	–	–	7 days	MIC90	0.39 µM (≈ 0.185 µg/mL)
CN[C@@H]1[C@H](O)[C@H](NC)[C@H]2O[C@@]3(O)C(=O)C[C@@H](C)O[C@H]3O[C@@H]2[C@H]1O	broth dilution	H37RV	7 days	MIC	100 µg/mL
CC(=O)OCOc1ccc2nc3ccc(=O)cc-3oc2c1	–	–	7 days	MIC90	34 µM
CCOC(=O)C1=C(C)NC(=NNS(=O)(=O)c2ccccc2)NC1c1cn(-c2ccccc2)nc1-c1ccccc1 (centres unmarked)	resazurin	H37RV	–	MIC	44.6 to 45.8 µM
O=C(O)c1cn(C2CC2)c2cc(N3CCNCC3)c(F)cc2c1=O	–	ATCC25177 H37RA	14 days	MIC	16 µg/mL
CCOC(=O)C1=C(C)NC(=S)NC1c1cn(-c2ccccc2)nc1-c1ccccc1 (centres unmarked)	resazurin	H37RV	–	MIC	59.7 µM
COc1c(N2CC3CCCN(C(=O)OCc4ccc([N+](=O)[O-])cc4)C3C2)c(F)cc2c(=O)c(C(=O)O)cn(C3CC3)c12 (centres unmarked)	–	H37RV	–	MIC	> 8 µM
